Experimental data taken from ChEMBL document CHEMBL4325831, “Novel Pyrrole-Imidazole Polyamide Hoechst Conjugate Suppresses Epstein-Barr Virus Replication and Virus-Positive Tumor Growth” (J Med Chem, 2018).
Active and inactive are the calls of the source. The rule behind the calls is not given here.

Key:
[1] = Inhibition of recombinant EBNA1 binding to biotin-labeled Epstein-Barr virus OriP hairpin DNA EBNA1 site 1 assessed as dissociation constant by SPR assay; design: species or system human gammaherpesvirus 4
[2] = Inhibition of recombinant EBNA1 binding to biotin-labeled Epstein-Barr virus OriP hairpin DNA EBNA1 site 1 mutant assessed as dissociation constant by SPR assay; design: species or system human gammaherpesvirus 4
In short: (§1)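 SPR on a streptavidin-coated chip (about 16 000 RU) carrying biotinylated short hairpin DNA, loaded at 200 nM and immobilized to about 700–900 RU. Run in HBS-EP (10 mM HEPES pH 7.4, 150 mM NaCl, 3 mM EDTA, 0.005% P20) at 25 °C. Polyamides were diluted first in ultrapure water, then into a concentration gradient. ka and kd were fitted from sensorgrams.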

[3] = Inhibition of recombinant EBNA1 binding to biotin-labeled Epstein-Barr virus OriP hairpin DNA EBNA1 site 2 assessed as dissociation constant by SPR assay; design: species or system human gammaherpesvirus 4
[4] = Inhibition of recombinant EBNA1 binding to biotin-labeled Epstein-Barr virus OriP hairpin DNA EBNA1 site 2 mutant assessed as dissociation constant by SPR assay; design: species or system human gammaherpesvirus 4; in short: as §1
human gammaherpesvirus 4 [5] = assay: Inhibition of recombinant EBNA1 binding to biotin-labeled Epstein-Barr virus OriP hairpin DNA EBNA1 site 1 assessed as reduction in RU increase at 200 nM by SPR assay
In short: (§2)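 SPR in HBS-EP (10 mM HEPES pH 7.4, 150 mM NaCl, 3 mM EDTA, 0.005% P20) at 25 °C. Biotin hairpin DNA (200 nM) captured at 700–900 RU on streptavidin. Polyamide (200 nM) injected at 25 μL/min for 4 min with no dissociation phase, then 100 nM recombinant EBNA1 for 3 min. Relative reduction in RU rise recorded.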

human gammaherpesvirus 4 [6] = assay: Inhibition of recombinant EBNA1 binding to biotin-labeled Epstein-Barr virus OriP hairpin DNA EBNA1 site 2 assessed as reduction in RU increase at 200 nM by SPR assay; in short: as §2
Human gammaherpesvirus 4 [7] = assay: Inhibition of Epstein-Barr virus-induced human Raji cell proliferation assessed reduction in cell viability at 10 uM measured at day 3 and day 6 post dose following media refreshment every 3 days trypan blue dye-based assay; format: functional, organism-based
In short: (§3)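 5 × 10^5 cells in 2 mL medium with 10 μM polyamide. After 3 days an equal volume of fresh medium containing polyamide was added. Living cells counted by 0.4% trypan blue exclusion at days 3 and 6. Significance by one-way ANOVA.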

Human gammaherpesvirus 4 [8] = assay: Inhibition of Epstein-Barr virus-induced human Daudi cell proliferation assessed reduction in cell viability at 10 uM measured at day 3 and day 6 post dose following media refreshment every 3 days trypan blue dye-based assay; format: functional, organism-based; in short: as §3
MOLT-4 [9] = assay: Cell growth inhibition of human MOLT4 cells at 10 uM measured at day 3 and day 6 following media refreshment every 3 days by trypan blue dye-based assay; format: functional; in short: as §3
Human gammaherpesvirus 4 [10] = assay: Inhibition of Epstein-Barr virus-induced human Daudi cell proliferation after 72 hrs by MTT assay; format: functional; settings: human gammaherpesvirus 4, Daudi
In short: (§4)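 Suspension cells seeded at 7 × 10^3 per well, adherent at 3 × 10^3 per well, in quadruplicate across a concentration series. Grown 72 h, then viability relative to control read by MTT. GI50 from sigmoidal dose–response fit; at least triplicate experiments. RPMI-based medium for suspension lines, high-glucose DMEM for MDA-MB-231, both with 10% FBS, 5% CO2, 37 °C.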

Human gammaherpesvirus 4 [11] = assay: Inhibition of Epstein-Barr virus-induced human Raji cell proliferation after 72 hrs by MTT assay; format: functional; settings: human gammaherpesvirus 4, Raji; in short: as §4
Human gammaherpesvirus 4 [12] = assay: Inhibition of Epstein-Barr virus-induced […] cell proliferation after 72 hrs by MTT assay; format: functional; settings: human gammaherpesvirus 4, B-95-8, 72 h; in short: as §4
NALM-6 = assay: Cell growth inhibition of human NALM6 cells after 72 hrs by MTT assay; format: functional; settings: NALM-6, 72 h; in short: as §4
RPMI-8226 = assay: Cell growth inhibition of human RPMI8226 cells after 72 hrs by MTT assay; format: functional; settings: RPMI-8226, 72 h; in short: as §4
MOLT-4 [13] = assay: Cell growth inhibition of human MOLT4 cells after 72 hrs by MTT assay; format: functional; settings: MOLT-4, 72 h; in short: as §4
Jurkat = assay: Cell growth inhibition of human Jurkat cells after 72 hrs by MTT assay; format: functional; in short: as §4
MDA-MB-231 = assay: Cell growth inhibition of human MDA-MB-231 cells after 72 hrs by MTT assay; format: functional; settings: MDA-MB-231, 72 h; in short: as §4
Raji [14] = assay: Inhibition of EBNA1 binding to Epstein-Barr virus OriP DNA in human Raji cells assessed as reduction in EBV copy number at 10 uM after 120 hrs by qRT-PCR analysis; format: cell-based; settings: human gammaherpesvirus 4
In short: (§5)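 Raji (5 × 10^5), B95-8 (5 × 10^5) or Daudi (1 × 10^6) cells cultured with 10 μM polyamide. Genomic DNA extracted at intervals (Raji every 24 h). SYBR real-time PCR in triplicate: 95 °C 5 min, then 40 cycles of 95 °C 10 s / 60 °C 30 s, followed by melt curve. EBV copies relative to cellular DNA by ΔΔCt.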

Raji [15] = assay: Inhibition of EBNA1 binding to Epstein-Barr virus OriP DNA in human Raji cells at 10 uM after 24 to 48 hrs by chIP assay; format: cell-based; settings: human gammaherpesvirus 4
In short: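 Raji cells with 10 μM polyamide, 8 × 10^6 harvested at 0, 24 and 48 h. Formaldehyde fixation, enzymatic chromatin ChIP; 2% input kept. IP overnight with 1 μg anti-EBNA1 or mouse IgG1, magnetic-bead capture. OriP detected by SYBR qPCR (95 °C 5 min; 40 cycles of 95 °C 15 s / 60 °C 60 s). ΔΔCt relative to input.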

Raji [16] = assay: Inhibition of EBNA1 binding to Epstein-Barr virus OriP DNA in human Raji cells assessed as reduction in EBNA1 protein expression up to 20 uM after 24 hrs by Western blot analysis; format: cell-based; settings: human gammaherpesvirus 4
In short: (§6)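 Raji cells exposed 24 h to 0, 1, 2, 5, 10 or 20 μM. Cells lysed in nondenaturing buffer with protease inhibitors and run on 10% SDS-PAGE, then PVDF. Membranes probed overnight at 4 °C for EBNA1, EBNA2 and GAPDH, HRP secondary 1 h, chemiluminescent detection. At least triplicate.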

Raji [17] = assay: Inhibition of EBNA1 binding to Epstein-Barr virus OriP DNA in human Raji cells assessed as reduction in EBNA2 protein expression up to 20 uM after 24 hrs by Western blot analysis; format: cell-based; settings: human gammaherpesvirus 4; in short: as §6
Daudi = assay: Inhibition of EBNA1 binding to Epstein-Barr virus OriP DNA in human Daudi cells assessed as reduction in EBV copy number at 10 uM after 120 hrs by qRT-PCR analysis; format: cell-based; settings: human gammaherpesvirus 4; in short: as §5
human gammaherpesvirus 4 [18] = assay: Inhibition of EBNA1 binding to Epstein-Barr virus OriP DNA in […] cells assessed as reduction in EBV copy number at 10 uM after 120 hrs by qRT-PCR analysis; format: cell-based; in short: as §5
Human gammaherpesvirus 4 [19] = assay: Inhibition of Epstein-Barr virus-induced human Raji cell proliferation xenografted in Balb/c mouse assessed as reduction in tumor size at 5 mg/kg, sc administered every 3 days for 25 days and measured every 3 days before drug injection; format: functional, organism-based
In short: (§7)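 Female Balb/c nude mice given 1 × 10^7 Raji cells sc in left flank (in 100 μL serum-free RPMI). Dosing began at tumor ~50 mm3 (L × W × 1/2W). Compound in 100 μL 5% DMSO/0.9% NaCl, injected sc around tumor every 3 days, eight injections; vehicle n = 6, treated groups n = 7. Tumor size and body weight taken before each injection. Tumor DNA analysed by real-time PCR for relative EBV copy number.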

Human gammaherpesvirus 4 [20] = assay: Inhibition of Epstein-Barr virus-induced human Raji cell proliferation xenografted in Balb/c mouse assessed as reduction in tumor size at 10 mg/kg, sc administered every 3 days for 25 days and measured every 3 days before drug injection; format: functional, organism-based; in short: as §7
Human gammaherpesvirus 4 [21] = assay: Antiviral activity against Epstein-Barr virus positive human Raji cells xenografted in Balb/c mouse assessed as reduction in EBV DNA copy at 5 to 10 mg/kg, sc administered every 3 days for 25 days; format: functional, organism-based; in short: as §7
[22] = Toxicity in Balb/c mouse infected with Epstein-Barr virus positive human Raji cells assessed as body weight loss at 5 to 10 mg/kg, sc administered every 3 days for 25 days and measured every 3 days before drug injection; format: organism-based; settings: in vivo; in short: as §7

## CN(C)CCCNC(=O)c1cc(NC(=O)c2nc(NC(=O)c3cc(NC(=O)c4cc(NC(=O)[C@H](N)CCNC(=O)c5cc(NC(=O)c6cc(NC(=O)c7cc(NC(=O)c8nccn8C)cn7C)cn6C)cn5C)cn4C)cn3C)cn2C)cn1C
[1]
  Kd: 0.0015 µM
[2]
  Kd: 0.0252 µM
[3]
  Kd: 0.00452 µM
[4]
  Kd: 0.0206 µM
Human gammaherpesvirus 4 [5]
  fold change (FC): 0.646
Human gammaherpesvirus 4 [6]
  fold change (FC): 0.524
Human gammaherpesvirus 4 [7]
  inhibition: Active
Human gammaherpesvirus 4 [8]
  inhibition: Active
MOLT-4 [9]
  growth inhibition (GI): inactive
Human gammaherpesvirus 4 [10]
  GI50: 12.9 µM
Human gammaherpesvirus 4 [11]
  GI50: 29.4 µM
Human gammaherpesvirus 4 [12]
  GI50: 30.2 µM
NALM-6
  GI50: 41.9 µM
RPMI-8226
  GI50: 43.9 µM
MOLT-4 [13]
  GI50: 30.3 µM
Jurkat
  GI50: > 100 µM
MDA-MB-231
  GI50: > 100 µM
Raji [14]
  inhibition: inactive
Raji [15]
  inhibition: inactive
Raji [16]
  inhibition: inactive
Raji [17]
  inhibition: inactive

## CN(C)CCCNC(=O)c1cc(NC(=O)c2nc(NC(=O)c3cc(NC(=O)c4cc(NC(=O)[C@@H](CCNC(=O)c5cc(NC(=O)c6cc(NC(=O)c7cc(NC(=O)c8nccn8C)cn7C)cn6C)cn5C)NC(=O)CCCOc5ccc(-c6nc7cc(-c8nc9cc(N%10CCN(C)CC%10)ccc9[nH]8)ccc7[nH]6)cc5)cn4C)cn3C)cn2C)cn1C
[1]
  Kd: 0.0228 µM
[2]
  Kd: 0.747 µM
[3]
  Kd: 0.0129 µM
[4]
  Kd: 0.187 µM
Human gammaherpesvirus 4 [5]
  fold change (FC): 0.583
Human gammaherpesvirus 4 [6]
  fold change (FC): 0.412
Human gammaherpesvirus 4 [7]
  inhibition: Active
Human gammaherpesvirus 4 [8]
  inhibition: Active
MOLT-4 [9]
  growth inhibition (GI): inactive
Human gammaherpesvirus 4 [10]
  GI50: 4.02 µM
Human gammaherpesvirus 4 [11]
  GI50: 8 µM
Human gammaherpesvirus 4 [12]
  GI50: 9.42 µM
NALM-6
  GI50: 22.2 µM
RPMI-8226
  GI50: 24.5 µM
MOLT-4 [13]
  GI50: 25 µM
Jurkat
  GI50: > 100 µM
MDA-MB-231
  GI50: > 100 µM
Raji [14]
  inhibition: Active
Daudi
  inhibition: Active
Human gammaherpesvirus 4 [18]
  inhibition: Active
Raji [15]
  inhibition: Active
Raji [16]
  inhibition: Dose-dependent effect
Raji [17]
  inhibition: Dose-dependent effect
Human gammaherpesvirus 4 [19]
  inhibition: Active
Human gammaherpesvirus 4 [20]
  inhibition: Active
Human gammaherpesvirus 4 [21]
  Activity: Active
[22]
  Activity: Non-Toxic

## CN(C)CCCNC(=O)c1cc(NC(=O)c2cc(NC(=O)c3cc(NC(=O)c4cc(NC(=O)[C@@H](CCNC(=O)c5cc(NC(=O)c6cc(NC(=O)c7nc(NC(=O)c8nccn8C)cn7C)cn6C)cn5C)NC(=O)CCCOc5ccc(-c6nc7cc(-c8nc9cc(N%10CCN(C)CC%10)ccc9[nH]8)ccc7[nH]6)cc5)cn4C)cn3C)cn2C)cn1C
[1]
  Kd: 0.335 µM
[3]
  Kd: 0.263 µM
Human gammaherpesvirus 4 [5]
  fold change (FC): 0.091
Human gammaherpesvirus 4 [6]
  fold change (FC): 0.088
Raji [14]
  inhibition: inactive
